Test results as given in ChEMBL document CHEMBL4304743, “Discovery of ( E)- N1-(3-Fluorophenyl)- N3-(3-(2-(pyridin-2-yl)vinyl)-1 H-indazol-6-yl)malonamide (CHMFL-KIT-033) as a Novel c-KIT T670I Mutant Selective Kinase Inhibitor for Gastrointestinal Stromal Tumors (GISTs)” (J Med Chem, 2019).
Activity calls are given as the source filed them. The rule behind the calls is not given here.

What was measured:
[1] = Selectivity ratio, ratio of inhibition of wild type TEL fused c-KIT (unknown origin) transfected in mouse BAF3 cells assessed as growth inhibition to inhibition of TEL fused c-KIT T670I mutant (unknown origin) transfected in mouse BAF3 cells assessed as growth inhibition; parameters: species or system Homo sapiens
Summary of the method: (§1)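 IL-3 independent BaF3 cells stably expressing tel-c-KIT wt or tel-c-KIT T670I, grown in RPMI 1640 with 10% FBS, 2% L-glutamine, 37 °C, 5% CO2. Suspension cells at 1.5 to 5 × 10^4 cells/mL mixed with serial compound dilutions and incubated 72 h. Viability read by CCK-8 absorbance at 450 nm, normalized to DMSO; GI50 from curve fit. Selectivity is wt GI50 over T670I GI50.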

[2] = system: Mast/stem cell growth factor receptor Kit (Homo sapiens), P10721 [T670I]; test: Inhibition of TEL fused c-KIT T670I mutant (unknown origin) transfected in mouse BAF3 cells assessed as growth inhibition after 72 hrs by CCK8 assay; assay type: cell-based
Summary of the method: (§2)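 Tel-c-KIT-transformed BaF3 lines (IL-3 independent) kept in RPMI 1640 with 10% FBS, 2% L-glutamine and pen/strep. Cells at 1.5 to 5 × 10^4 cells/mL mixed with graded compound and incubated 72 h at 37 °C, 5% CO2. Viability by CCK-8 absorbance at 450 nm, normalized to DMSO. GI50 from dose–response fit.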

[3] = target: Mast/stem cell growth factor receptor Kit (Homo sapiens, UniProt P10721); test: Inhibition of wild type TEL fused c-KIT (unknown origin) transfected in mouse BAF3 cells assessed as growth inhibition after 72 hrs by CCK8 assay; assay type: cell-based; conditions: baf3, 72 h; summary of the method: as §1
[4] = Antiproliferative activity in mouse BAF3 cells after 72 hrs by CCK8 assay; assay type: cell-based
Summary of the method: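 IL-3-independent BaF3 cells carrying tel-c-KIT constructs, grown in RPMI 1640 with 10% FBS. Cells at 1.5-5 × 10^4 cells/mL mixed directly with serial compound dilutions, 72 h at 37 °C, 5% CO2. CCK-8 read-out at 450 nm, normalized to DMSO; GI50 by curve fitting.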

[5] = system: Mast/stem cell growth factor receptor Kit (Homo sapiens), P10721 [UNDEFINED MUTATION]; conditions: 1 uM
[6] = system: Mast/stem cell growth factor receptor Kit (Homo sapiens), P10721 [V654A]; test: Inhibition of TEL fused c-KIT V654A mutant (unknown origin) transfected in mouse BAF3 cells assessed as growth inhibition after 72 hrs by CCK8 assay; assay type: cell-based; summary of the method: as §2
GISTT1 [7] = test: Antiproliferative activity against human GISTT1 cells harboring c-KIT 560 to 578 deletion/T670I double mutant incubated for 72 hrs by CCK8 assay; assay type: functional; conditions: GISTT1, 72 h
Summary of the method: (§3)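 Adherent GIST cells seeded at 1.5-5 × 10^4 cells/mL and left overnight at 37 °C, 5% CO2. Medium then replaced with medium holding serial compound dilutions; 72 h incubation. Viability by CCK-8, absorbance at 450 nm, normalized to DMSO control; GI50 from dose-response fit.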

GIST882 = test: Antiproliferative activity against human GIST882 cells harboring c-KIT K642E mutant incubated for 72 hrs by CCK8 assay; assay type: functional; conditions: GIST882, 72 h; summary of the method: as §3
[8] = system: Mast/stem cell growth factor receptor Kit (Homo sapiens), P10721 [D820E]; test: Inhibition of TEL fused c-KIT D820E mutant (unknown origin) transfected in mouse BAF3 cells assessed as growth inhibition after 72 hrs by CCK8 assay; assay type: cell-based; summary of the method: as §2
[9] = system: Mast/stem cell growth factor receptor Kit (Homo sapiens), P10721 [L576P]; test: Inhibition of TEL fused c-KIT L576P mutant (unknown origin) transfected in mouse BAF3 cells assessed as growth inhibition after 72 hrs by CCK8 assay; assay type: cell-based; summary of the method: as §2
[10] = system: Mast/stem cell growth factor receptor Kit (Homo sapiens), P10721 [V559G]; test: Inhibition of TEL fused c-KIT V559G mutant (unknown origin) transfected in mouse BAF3 cells assessed as growth inhibition after 72 hrs by CCK8 assay; assay type: cell-based; summary of the method: as §2
[11] = system: Mast/stem cell growth factor receptor Kit (Homo sapiens), P10721 [UNDEFINED MUTATION]; conditions: GISTT1, 1 uM
GISTT1 [12] = test: Antiproliferative activity against human GISTT1 cells harboring c-KIT 560 to 578 deletion mutant incubated for 72 hrs by CCK8 assay; assay type: functional; conditions: GISTT1, 72 h; summary of the method: as §3
[13] = system: Mast/stem cell growth factor receptor Kit (Homo sapiens), P10721 [V559A]; test: Inhibition of TEL fused c-KIT V559A mutant (unknown origin) transfected in mouse BAF3 cells assessed as growth inhibition after 72 hrs by CCK8 assay; assay type: cell-based; summary of the method: as §2
[14] = Antiproliferative activity against human GIST48B cells incubated for 72 hrs by CCK8 assay; assay type: functional; summary of the method: as §3
[15] = Antitumor activity against human GIST5R cells xenografted in nude mouse assessed as tumor weight at 100 mg/kg, po administered […] via gavage for 28 days (reference value: 0.59g); assay type: functional
Summary of the method: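 Female nu/nu mice (5 weeks old) given subcutaneous right-flank GIST-5R cells in Matrigel. Dosing began at tumors of 200-400 mm3; randomized, 4 mice per group. Daily oral dosing (QD) at 25, 50 or 100 mg/kg in 0.5% methylcellulose/0.4% Tween80, or vehicle alone, for 28 days. Body weight and tumor volume, (W²×L)/2, measured daily; mean±SEM.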

[16] = Antiproliferative activity against human GIST5R cells harboring c-KIT 560 to 578 deletion/T670I double mutant incubated for 72 hrs by CCK8 assay; assay type: functional; summary of the method: as §3
[17] = system: Mast/stem cell growth factor receptor Kit (Homo sapiens), P10721 [UNDEFINED MUTATION]; conditions: GISTT1, 1 uM; remark: listed apart in the source
[18] = system: Mast/stem cell growth factor receptor Kit (Homo sapiens), P10721 [D816V]; test: Inhibition of TEL fused c-KIT D816V mutant (unknown origin) transfected in mouse BAF3 cells assessed as growth inhibition after 72 hrs by CCK8 assay; assay type: cell-based; summary of the method: as §2
[19] = system: Mast/stem cell growth factor receptor Kit (Homo sapiens), P10721 [V559D,T670I]; test: Inhibition of TEL fused c-KIT T670I/V559D double mutant (unknown origin) transfected in mouse BAF3 cells assessed as growth inhibition after 72 hrs by CCK8 assay; assay type: cell-based; summary of the method: as §2
[20] = system: Mast/stem cell growth factor receptor Kit (Homo sapiens), P10721 [V559D,V654A]; test: Inhibition of TEL fused c-KIT V654A/V559D double mutant (unknown origin) transfected in mouse BAF3 cells assessed as growth inhibition after 72 hrs by CCK8 assay; assay type: cell-based; summary of the method: as §2
[21] = system: Mast/stem cell growth factor receptor Kit (Homo sapiens), P10721 [N822K]; test: Inhibition of TEL fused c-KIT N822K mutant (unknown origin) transfected in mouse BAF3 cells assessed as growth inhibition after 72 hrs by CCK8 assay; assay type: cell-based; summary of the method: as §2
[22] = system: Mast/stem cell growth factor receptor Kit (Homo sapiens), P10721 [V559D]; test: Inhibition of TEL fused c-KIT V559D mutant (unknown origin) transfected in mouse BAF3 cells assessed as growth inhibition after 72 hrs by CCK8 assay; assay type: cell-based; summary of the method: as §2
[23] = system: Mast/stem cell growth factor receptor Kit (Homo sapiens), P10721 [A829P]; test: Inhibition of TEL fused c-KIT A829P mutant (unknown origin) transfected in mouse BAF3 cells assessed as growth inhibition after 72 hrs by CCK8 assay; assay type: cell-based; summary of the method: as §2
[24] = system: Mast/stem cell growth factor receptor Kit (Homo sapiens), P10721 [D816H]; test: Inhibition of TEL fused c-KIT D816H mutant (unknown origin) transfected in mouse BAF3 cells assessed as growth inhibition after 72 hrs by CCK8 assay; assay type: cell-based; summary of the method: as §2
Mast/stem cell growth factor receptor Kit (Homo sapiens), P10721 [D816H], sequence (P10721 whole entry D816H, the tested form may be a part): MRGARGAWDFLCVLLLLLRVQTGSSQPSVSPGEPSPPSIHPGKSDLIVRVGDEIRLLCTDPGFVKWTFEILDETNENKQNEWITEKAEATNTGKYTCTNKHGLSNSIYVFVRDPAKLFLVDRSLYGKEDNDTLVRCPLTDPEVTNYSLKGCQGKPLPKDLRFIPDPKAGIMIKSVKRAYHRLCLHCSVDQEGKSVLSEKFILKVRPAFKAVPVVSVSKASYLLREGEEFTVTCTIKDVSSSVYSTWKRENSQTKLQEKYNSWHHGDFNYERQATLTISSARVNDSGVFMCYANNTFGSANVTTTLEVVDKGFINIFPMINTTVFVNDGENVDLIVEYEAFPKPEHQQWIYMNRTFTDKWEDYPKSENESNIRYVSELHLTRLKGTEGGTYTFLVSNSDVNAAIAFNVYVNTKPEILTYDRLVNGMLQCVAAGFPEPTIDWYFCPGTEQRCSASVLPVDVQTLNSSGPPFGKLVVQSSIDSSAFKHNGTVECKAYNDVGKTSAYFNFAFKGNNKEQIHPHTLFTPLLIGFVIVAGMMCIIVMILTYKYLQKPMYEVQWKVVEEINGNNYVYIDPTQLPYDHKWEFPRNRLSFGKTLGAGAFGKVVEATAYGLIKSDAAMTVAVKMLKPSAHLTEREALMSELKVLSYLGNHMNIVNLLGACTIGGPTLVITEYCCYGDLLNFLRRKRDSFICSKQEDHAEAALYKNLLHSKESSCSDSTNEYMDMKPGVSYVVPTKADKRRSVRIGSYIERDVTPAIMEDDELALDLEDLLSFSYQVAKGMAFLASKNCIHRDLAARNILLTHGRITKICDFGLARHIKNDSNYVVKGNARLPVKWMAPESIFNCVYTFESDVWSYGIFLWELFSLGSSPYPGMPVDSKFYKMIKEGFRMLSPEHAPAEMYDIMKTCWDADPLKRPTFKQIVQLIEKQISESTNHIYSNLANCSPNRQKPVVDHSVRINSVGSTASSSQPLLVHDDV

Mast/stem cell growth factor receptor Kit (Homo sapiens), P10721 [UNDEFINED MUTATION], sequence (P10721 whole entry, looked up, stated change not applied, the tested form may be a part): as the sequence (P10721 whole entry D816H, the tested form may be a part) above, with H816D counted along it
Mast/stem cell growth factor receptor Kit, sequence (P10721 whole entry, the tested form may be a part): as the sequence (P10721 whole entry D816H, the tested form may be a part) above, with H816D counted along it
Mast/stem cell growth factor receptor Kit (Homo sapiens), P10721 [T670I], sequence (P10721 whole entry T670I, the tested form may be a part): as the sequence (P10721 whole entry D816H, the tested form may be a part) above, with T670I, H816D counted along it
Mast/stem cell growth factor receptor Kit (Homo sapiens), P10721 [L576P], sequence (P10721 whole entry L576P, the tested form may be a part): as the sequence (P10721 whole entry D816H, the tested form may be a part) above, with L576P, H816D counted along it
Mast/stem cell growth factor receptor Kit (Homo sapiens), P10721 [V559G], sequence (P10721 whole entry V559G, the tested form may be a part): as the sequence (P10721 whole entry D816H, the tested form may be a part) above, with V559G, H816D counted along it
Mast/stem cell growth factor receptor Kit (Homo sapiens), P10721 [V654A], sequence (P10721 whole entry V654A, the tested form may be a part): as the sequence (P10721 whole entry D816H, the tested form may be a part) above, with V654A, H816D counted along it
Mast/stem cell growth factor receptor Kit (Homo sapiens), P10721 [V559A], sequence (P10721 whole entry V559A, the tested form may be a part): as the sequence (P10721 whole entry D816H, the tested form may be a part) above, with V559A, H816D counted along it
Mast/stem cell growth factor receptor Kit (Homo sapiens), P10721 [D820E], sequence (P10721 whole entry D820E, the tested form may be a part): as the sequence (P10721 whole entry D816H, the tested form may be a part) above, with H816D, D820E counted along it
Mast/stem cell growth factor receptor Kit (Homo sapiens), P10721 [N822K], sequence (P10721 whole entry N822K, the tested form may be a part): as the sequence (P10721 whole entry D816H, the tested form may be a part) above, with H816D, N822K counted along it
Mast/stem cell growth factor receptor Kit (Homo sapiens), P10721 [D816V], sequence (P10721 whole entry D816V, the tested form may be a part): as the sequence (P10721 whole entry D816H, the tested form may be a part) above, with H816V counted along it
Mast/stem cell growth factor receptor Kit (Homo sapiens), P10721 [V559D,T670I], sequence (P10721 whole entry V559D/T670I, the tested form may be a part): as the sequence (P10721 whole entry D816H, the tested form may be a part) above, with V559D, T670I, H816D counted along it
Mast/stem cell growth factor receptor Kit (Homo sapiens), P10721 [V559D], sequence (P10721 whole entry V559D, the tested form may be a part): as the sequence (P10721 whole entry D816H, the tested form may be a part) above, with V559D, H816D counted along it
Mast/stem cell growth factor receptor Kit (Homo sapiens), P10721 [A829P], sequence (P10721 whole entry A829P, the tested form may be a part): as the sequence (P10721 whole entry D816H, the tested form may be a part) above, with H816D, A829P counted along it
Mast/stem cell growth factor receptor Kit (Homo sapiens), P10721 [V559D,V654A], sequence (P10721 whole entry V559D/V654A, the tested form may be a part): as the sequence (P10721 whole entry D816H, the tested form may be a part) above, with V559D, V654A, H816D counted along it

With O=C(CC(=O)Nc1ccc2c(-c3cccnc3)n[nH]c2c1)Nc1ccc(Cl)c(C(F)(F)F)c1 the RatioGI50 [1] was 7 - 15, the GI50 [2] was 0.045 µM and the GI50 [3] was 0.32 µM. For the same compound, the GI50 at 72 h [4] was over 10 µM.

Compound O=C(CC(=O)Nc1ccc2c(/C=C/c3ccccn3)n[nH]c2c1)Nc1ccccc1 has a RatioGI50 [1] of 19, a GI50 [2] of 0.117 µM and a GI50 [3] of 2.22 µM. It also gave a GI50 at 72 h [4] of 6.72 µM.

In the case of Cn1cc(-c2n[nH]c3cc(NC(=O)CC(=O)Nc4ccc(Cl)c(C(F)(F)F)c4)ccc23)cn1, the RatioGI50 [1] is reported as 7 - 15, the GI50 [2] is reported as 0.023 µM and the GI50 [3] is reported as 0.35 µM. The GI50 at 72 h [4] was over 10 µM.

With Cc1ccc(NC(=O)c2ccc(CN3CCN(C)CC3)cc2)cc1Nc1nccc(-c2cccnc2)n1 [IMATINIB] the inhibition [5] was “inactive”, the GI50 [6] was 2.3 µM and the GI50 (GISTT1 [7]) was over 10 µM. It also gave a GI50 [3] of 0.364 µM, a GI50 (GIST882) of 0.058 µM and a GI50 [8] of 0.267 µM. For the same compound, the GI50 [9] was 0.115 µM, the GI50 [10] was 0.001 µM and the inhibition [11] was “inactive”. The GI50 (GISTT1 [12]) was 0.026 µM, the GI50 [13] was 0.005 µM and the GI50 [14] was over 10 µM. For the same compound, the Activity [15] was 0.41 g, the GI50 [16] was over 10 µM and the inhibition [17] was “inactive”.

Compound O=C(CC(=O)Nc1ccc2c(/C=C/c3ccccn3)n[nH]c2c1)Nc1ccc(Cl)c(C(F)(F)F)c1 has a RatioGI50 [1] of 12, a GI50 [2] of 0.002 µM and a GI50 [3] of 0.025 µM. The GI50 at 72 h [4] was 7.4 µM.

In the case of CNC(=O)c1ccccc1Sc1ccc2c(/C=C/c3ccccn3)n[nH]c2c1 [AXITINIB], the GI50 [18] is reported as 2.02 µM, the GI50 [6] is reported as 0.014 µM and the GI50 [2] is reported as 0.108 µM. It also gave a GI50 [3] of 0.105 µM, a GI50 [8] of 0.156 µM and a GI50 [9] of 0.007 µM. It also gave a GI50 [10] of 0.002 µM, a GI50 [13] of 0.005 µM and a GI50 [19] of 0.129 µM. It also gave a GI50 [20] of 0.013 µM, a GI50 [21] of 1.72 µM and a GI50 [22] of 0.012 µM. The GI50 [23] was 0.406 µM and the GI50 [24] was 1.82 µM.

In the case of CNC(=O)c1ccc(-c2n[nH]c3cc(NC(=O)CC(=O)Nc4ccc(Cl)c(C(F)(F)F)c4)ccc23)cc1, the RatioGI50 [1] is reported as 6, the GI50 [2] is reported as 0.057 µM and the GI50 [3] is reported as 0.338 µM. The GI50 at 72 h [4] was over 10 µM.
